From PubChem BioAssay
XiGFP reactiv: activators of inactive X chromosome reactivation, primary screen, imaging, XiGFP fibroblasts, GFP high-content imaging, set 2 | XiGFP mouse fibroblasts, % GFP-positive cells imaging, 3 d; cells co-treated with 5-aza-dC sensitizer; scaled so ellipticine positive control = 100% | 360,000 compounds, 0.055% hits | activation, % at 7.58 µM;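 active means mean normalized replicate activation at least 10% and every replicate at or above 10%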;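 further: 0% = median of on-plate neutral control wells and 100% = ellipticine 6 µM median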
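Assay system: SV40-immortalized XiGFP fibroblast cells, line 68-5-11; buffer or medium: DMEM plus 5-aza-dC sensitizer; compound: one concentration, pinned; timing: compounds 3 days, fix/stain 15 min at room temperature; benchmarks: positive control ellipticine, 6 µM final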
ARNT-TACC3 inh: disruptors of ARNT/TACC3 protein interaction, primary screen, biochemical, AlphaScreen, single concentration; Transforming acidic coiled-coil-containing protein 3 (Homo sapiens), Q9Y6A5; AlphaScreen His-ARNT PAS-B/GST-TACC3 binding, luminescence; TACC3 fragment carries E629A point mutation; inhibition, % at 9.99 µM; 390,000 compounds, 0.66% hits;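 active means mean inhibition of replicates at least 50% and at least half of replicates each reaching 50%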;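 further: 0% = complete ARNT plus TACC3 wells and 100% = ARNT alone without TACC3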
NSD2 HMT inh: NSD2 histone methyltransferase inhibitors, primary screen, biochemical, AlphaScreen, single concentration, set 2; Histone-lysine N-methyltransferase NSD2 (Homo sapiens), O96028; NSD2 peptide methylation, 120 min; inhibition, % at 12.5 µM; 310,000 compounds, 0.54% hits; in the data active means inhibition above about 50%
SR-BI uptake up: activators of SR-BI mediated DiI-HDL uptake, primary screen, ldlA[mSR-BI] CHO cells, DiI fluorescence | activation, % at 12.5 µM | 320,000 compounds, 0.096% hits | 3 h; 100 = double the neutral-control signal;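 active means mean replicate activation of at least 60% and every replicate at or above 60%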;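 further: 0% = median plate neutral-control signal and 100% = twice that signal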
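System: CHO ldlA[mSR-BI] cells / Medium: HEPES-buffered (25 mM, pH 7.4) F12 plus 0.5% BSA / Probe or stimulus: labelled HDL, 10 µg/mL / Doses: single compound concentration, delivered by pin transfer / Schedule: 3 h, 37 °C / Measured by: DiI fluorescence, bottom read / Measure: cell-associated DiI fluorescence as measure of HDL uptake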
SR-BI DiI inh: inhibitors of SR-BI mediated HDL lipid uptake, primary screen, ldlA[mSR-BI] cells, fluorescence, single point; Scavenger receptor class B member 1 (Mus musculus), Q61009; ldlA[mSR-BI] CHO cells, DiI-HDL uptake fluorescence, 3 h; inhibition, % at 12.5 µM; 320,000 compounds, 0.96% hits;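 active means mean replicate inhibition of at least 70% and a set share of replicates each scoring 70 or more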;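 further: 0% = median of neutral control wells and 100% = median of positive control wells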
sPLA2-III inh: human group III sPLA2 inhibitors, primary screen, biochemical, QFRET, BODIPY PC-A2 liposome substrate; Group 3 secretory phospholipase A2 (Homo sapiens), Q9NZ20; QFRET BODIPY PC-A2 liposome hydrolysis, fluorescence; inhibition, % at 12.2 µM; 370,000 compounds, 0.56% hits; AID 743126, 2013;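 active means inhibition above mean plus 3 SD of compounds lying within the high and low control bounds, cut at about 19% in these data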;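 further: 0% = median of test compound wells and 100% = no enzyme DMSO wells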
hGIII sPLA2 conf: human group III sPLA2 inhibitors, confirmation, biochemical, QFRET, triplicate | shares compounds with sPLA2-III inh | recombinant hGIII-sPLA2, BODIPY PC-A2 QFRET fluorescence | inhibition, % at 12.2 µM | 2,000 compounds, 34% hits | AID 743280, 2014;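 active means mean inhibition across triplicates above the hit cutoff set in the earlier primary screen, cut at about 19% in these data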;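 further: 0% = enzyme with DMSO and 100% = DMSO wells lacking enzyme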
BODIPY interf: 535nm fluorescence optical interference, confirmation, artefact control for HGIII-sPLA2 inhibitor project, biochemical, QFRET; 2,000 compounds, 8.5% hits; shares compounds with sPLA2-III inh; BODIPY FL product fluorescence interference; inhibition, % at 12.2 µM;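 active means average inhibition above the solvent-only control mean plus 3 SD, cut at about 6% in these data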;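 further: 0% = DMSO with substrate plus product and 100% = DMSO with substrate alone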
535nm interf DR: 535nm fluorescence optical interference, dose response, artefact control for HGIII-sPLA2 inhibitor project, biochemical, QFRET; shares compounds with sPLA2-III inh; BODIPY FL product fluorescence interference, cell-free; IC50, µM; 240 tested, under 10 active;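 active means IC50 at or below 10 µM; inactive means IC50 above 10 µM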
* = called active by the depositor; · = no result shown. The list is not random: actives were taken first. Their share in the collection is about 2%.

SMILES	XiGFP reactiv	ARNT-TACC3 inh	NSD2 HMT inh	SR-BI uptake up	SR-BI DiI inh	sPLA2-III inh	hGIII sPLA2 conf	BODIPY interf	others
COCCNc1nc(NCc2cnc(C)cn2)c2sccc2n1	0	·	0	·	·	22*	-2	-7
Cn1cccc1/C=N\NC(=O)c1cncc(Br)c1	0	·	1	·	·	-1	·	·
CC1=NN(C(N)=S)C(=O)C1N=Nc1c(C)cc(C)cc1C (configuration not stated)	·	12	1	-3	3	4	·	·
Cc1ccc(O)c(NC(=S)NC(=O)C(C)C)c1	0	-3	·	14	-14	21*	11	-5
COc1ccccc1NC(=S)NNC(=O)c1nn(C)c(C)c1Br	0	·	-9	-10	10	44*	29*	6	535nm interf DR=>122
O=c1cc(-c2nn[nH]n2)[nH]c(=O)[nH]1	0	28	-1	-5	5	4	·	·
O=[N+]([O-])c1ccc(C2=NN(CCO)C(=Nc3ccc(OC(F)(F)F)cc3)SC2)cc1	0	3	0	7	-7	20*	-1	-12
CCc1cc2c3c(c1)C(C)CC(C)(C)N3C(=O)C2=O (configuration not stated)	0	-4	36	12	-12	27*	12	-4
Cc1cc(C)nc(NC(=S)Nc2ccc(F)cc2F)c1	0	-4	-2	-6	6	7	·	·
Cc1c(C)n(Cc2ccccc2)c2ccc(C(=O)NCCN3CCOCC3)cc12	0	-2	9	-28	28	-9	·	·
O=C(Nc1ncc(Cc2ccc(C(F)(F)F)cc2)s1)c1ccc(-c2cccc([N+](=O)[O-])c2)o1	0	-1	-3	-40	40	3	·	·
Cc1ccc(-n2c([S-])c(C(=O)Nc3ccc(OC(F)F)cc3)[n+]3ccc(C(=O)NCCO)cc23)cc1C	0	·	2	-22	22	-24	·	·
CCOC(=O)c1cnn(-c2ccccc2)c1NC(=O)CN1CCCCC1	0	-7	9	2	-2	21*	-1	-7
CC1=C(C#N)C(c2ccc3ncccc3c2)C(C#N)=C(C)N1	·	-4	4	3	-3	18	·	·
COc1ccc(-c2c(C(=O)c3ccccc3)[nH]c(N)c2C(=O)c2ccccc2)cc1OC	0	·	·	·	·	20*	9	-8
COc1cc(-c2n[nH]c(=S)n2-c2cccc(C(F)(F)F)c2)cc(OC)c1OC	0	-2	0	21	-21	26*	25*	-1
c1cc2c3c(cccc3c1)NC1(CCCC1)N2	0	-11	6	4	-4	24*	20*	3
COC(=O)c1c(NC(=O)CSc2nc3ccccc3c(=O)n2Cc2ccco2)sc(C)c1C	0	-7	10	24	-24	19*	1	0
CCOC(=O)Cc1csc(SCC(=O)c2c(N)n(CC(C)C)c(=O)n(C)c2=O)n1	·	-2	-2	23	-23	0	·	·
CCCn1nnc(NC(=O)c2ccc(OCC)c(Cl)c2)n1	·	10	-1	-5	5	24*	-2	-7
CC(C)OC(=O)c1c(N)sc2c1CCCC2	·	4	3	-2	2	20*	18	-4
C=CCn1c(SCc2n[nH]c(=S)n2-c2ccccc2)nnc1-c1ccccc1	0	-2	0	15	-15	20*	9	0
Cc1nn(C)c(Cl)c1CN1CCCC(C(=O)Nc2cccc(-n3cccn3)c2)C1 (configuration not stated)	0	2	1	·	11	-6	·	·
CCn1nnnc1NC(=O)c1cc(OC)c(OC)c(OC)c1	0	-3	1	33	-33	2	·	·
COC(=O)c1cc(C(=O)Nc2nc3ccccc3[nH]2)cc([N+](=O)[O-])c1	0	-8	-3	-80	80*	29*	15	7.0*
SMILES	XiGFP reactiv	ARNT-TACC3 inh	NSD2 HMT inh	SR-BI uptake up	SR-BI DiI inh	sPLA2-III inh	hGIII sPLA2 conf	BODIPY interf	others
C=CCNC(=O)/C(=C/c1cn(-c2ccccc2)nc1-c1cccc([N+](=O)[O-])c1)NC(=O)c1ccccc1	1	-10	2	18	-18	21*	-12	-24
C[C@H](CO)N1C[C@H](C)[C@@H](CN(C)S(=O)(=O)c2ccc(F)cc2)Oc2c(NC(=O)c3nc4ccccc4s3)cccc2C1=O	0	-3	·	·	·	·	·	·
OC(c1ccccc1)c1nc(-c2csc3ccccc23)cs1 (configuration not stated)	0	·	0	·	·	-31	·	·
Cc1ccc(-n2[nH]c(C)c(C=Nc3ccc(S(=O)(=O)N4CCOCC4)cc3)c2=O)c(C)c1	0	·	3	·	·	22*	8	-12
COc1ccc2c(-c3ccccc3)cc(SCC(N)=O)nc2c1	0	-38	-27	·	·	20*	4	-17
CCOC(=O)C1=C(CN2CCN(C(=O)c3ccco3)CC2)NC(=O)NC1c1ccc(Cl)cc1 (configuration not stated)	0	-5	37	-69	69	-2	·	·
COc1ccc(NC(=O)c2cc(-c3ccc(F)cc3OC)n[nH]2)c(OC)c1	0	·	-3	·	·	13	·	·
CCCCn1nnnc1SCC(=O)N1CCCC1	·	-1	2	21	-21	3	·	·
Cc1ccc(NC(=O)c2c(C)noc2C)cc1S(=O)(=O)N1CCOCC1	0	-4	-1	-10	10	-4	·	·
Nc1ccc2nc(-c3cccnc3)[nH]c2c1	0	-59	4	2	-2	11	·	·
Cc1ccc(-c2nnc(N3CCOCC3)c3ccccc23)cc1S(=O)(=O)NCc1cccnc1	0	20	-2	-31	31	-5	·	·
CNC[C@@H]1Oc2ncc(-c3cncnc3)cc2C(=O)N([C@@H](C)CO)C[C@H]1C	0	-3	·	·	·	·	·	·
